Measurements reported in ChEMBL document CHEMBL1914352, “Design, synthesis, docking, and biological evaluation of novel diazide-containing isoxazole- and pyrazole-based histone deacetylase probes” (J Med Chem, 2011).
Active and inactive are the calls of the source. No cut-off for these calls is given here.

Experiments:
Histone deacetylase 2 = Histone deacetylase 2 (Homo sapiens, UniProt Q92769)
HeLa = assay: cells; assay type: functional, cell-based; conditions: Homo sapiens, 24 h
Histone deacetylase 9 = Histone deacetylase 9 (Homo sapiens, UniProt Q9UKV0); assay: Inhibition of human recombinant HDAC9 using fluorophore-conjugated substrate Boc-L-Lys(Ac)-AMC after 60 mins
Histone deacetylase 7 = target: T1, Histone deacetylase 7 (Homo sapiens, UniProt Q8WUI4); assay: Inhibition of human recombinant HDAC7 using fluorophore-conjugated substrate Boc-L-Lys(Ac)-AMC after 60 mins
T1 sequence (Q8WUI4 whole entry): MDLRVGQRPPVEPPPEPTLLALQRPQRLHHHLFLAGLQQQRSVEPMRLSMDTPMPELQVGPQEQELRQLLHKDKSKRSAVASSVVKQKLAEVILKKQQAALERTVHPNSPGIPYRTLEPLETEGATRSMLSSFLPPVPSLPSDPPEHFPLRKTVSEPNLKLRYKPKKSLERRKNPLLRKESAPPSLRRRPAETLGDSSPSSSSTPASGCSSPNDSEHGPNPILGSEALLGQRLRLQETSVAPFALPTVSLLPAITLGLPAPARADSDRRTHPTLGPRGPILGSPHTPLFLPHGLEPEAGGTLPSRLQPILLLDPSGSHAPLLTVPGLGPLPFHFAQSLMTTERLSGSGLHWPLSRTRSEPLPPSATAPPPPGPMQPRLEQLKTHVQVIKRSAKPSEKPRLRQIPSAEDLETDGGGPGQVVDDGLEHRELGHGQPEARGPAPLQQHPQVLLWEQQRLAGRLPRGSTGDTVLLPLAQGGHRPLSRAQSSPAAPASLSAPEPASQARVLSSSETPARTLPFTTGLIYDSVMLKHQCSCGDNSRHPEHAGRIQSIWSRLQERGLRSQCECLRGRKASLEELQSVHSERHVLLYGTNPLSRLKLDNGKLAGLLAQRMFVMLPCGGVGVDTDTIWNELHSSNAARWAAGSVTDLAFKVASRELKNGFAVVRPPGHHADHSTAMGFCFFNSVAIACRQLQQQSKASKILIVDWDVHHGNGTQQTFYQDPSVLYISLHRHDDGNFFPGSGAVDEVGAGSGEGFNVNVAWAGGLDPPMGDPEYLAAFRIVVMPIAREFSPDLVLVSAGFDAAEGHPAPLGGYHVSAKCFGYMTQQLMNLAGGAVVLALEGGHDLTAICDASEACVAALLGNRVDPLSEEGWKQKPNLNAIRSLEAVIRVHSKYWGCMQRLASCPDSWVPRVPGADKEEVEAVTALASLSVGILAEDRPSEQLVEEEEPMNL

[1] = target: T2, Protein deacetylase HDAC6 (Homo sapiens, UniProt Q9UBN7); assay: Inhibition of human recombinant HDAC6 using fluorophore-conjugated substrate Boc-L-Lys(Ac)-AMC after 60 mins
T2 sequence (Q9UBN7 whole entry): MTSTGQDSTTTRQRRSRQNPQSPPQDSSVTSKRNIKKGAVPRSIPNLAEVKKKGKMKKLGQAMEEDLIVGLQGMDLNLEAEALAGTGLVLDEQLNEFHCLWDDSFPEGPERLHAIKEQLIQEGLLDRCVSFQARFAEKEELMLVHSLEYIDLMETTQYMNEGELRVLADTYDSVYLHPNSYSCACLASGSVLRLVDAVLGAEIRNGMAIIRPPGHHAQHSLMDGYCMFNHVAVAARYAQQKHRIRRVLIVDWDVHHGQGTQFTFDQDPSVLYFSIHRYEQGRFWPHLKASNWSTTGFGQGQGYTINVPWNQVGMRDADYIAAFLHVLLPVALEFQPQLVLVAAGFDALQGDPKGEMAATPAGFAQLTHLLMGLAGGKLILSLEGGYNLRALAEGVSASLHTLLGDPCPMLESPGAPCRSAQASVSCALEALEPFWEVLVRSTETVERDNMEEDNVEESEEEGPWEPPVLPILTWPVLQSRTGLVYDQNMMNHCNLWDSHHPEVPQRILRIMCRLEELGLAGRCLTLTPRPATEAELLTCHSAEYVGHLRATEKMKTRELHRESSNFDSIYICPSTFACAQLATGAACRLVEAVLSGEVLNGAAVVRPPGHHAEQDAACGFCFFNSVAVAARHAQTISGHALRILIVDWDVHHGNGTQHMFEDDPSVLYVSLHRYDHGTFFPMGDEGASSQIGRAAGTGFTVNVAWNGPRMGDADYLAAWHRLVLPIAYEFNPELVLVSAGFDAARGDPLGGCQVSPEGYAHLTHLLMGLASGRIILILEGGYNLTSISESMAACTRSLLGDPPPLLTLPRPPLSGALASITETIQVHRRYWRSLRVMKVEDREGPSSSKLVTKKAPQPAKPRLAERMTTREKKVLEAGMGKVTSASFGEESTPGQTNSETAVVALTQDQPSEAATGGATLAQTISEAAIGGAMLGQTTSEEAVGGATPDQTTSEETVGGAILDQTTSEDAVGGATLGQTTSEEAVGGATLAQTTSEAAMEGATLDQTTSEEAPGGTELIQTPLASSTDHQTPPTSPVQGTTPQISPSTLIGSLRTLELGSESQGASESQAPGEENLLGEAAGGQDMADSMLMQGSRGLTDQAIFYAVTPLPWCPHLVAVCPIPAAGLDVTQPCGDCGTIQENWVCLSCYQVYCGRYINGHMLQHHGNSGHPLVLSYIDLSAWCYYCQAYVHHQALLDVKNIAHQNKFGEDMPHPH

Histone deacetylase 1 = Histone deacetylase 1 (Homo sapiens, UniProt Q13547); assay: Inhibition of human recombinant HDAC1 using fluorophore-conjugated substrate Boc-L-Lys(Ac)-AMC after 60 mins
HepG2 [2] = assay: Induction of apoptosis in human HepG2 cells assessed as cleavage of caspase 3 at 1 to 10 uM after 24 hrs by Western blot analysis; assay type: functional, cell-based
Method in brief: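 HepG2 cells are seeded at 2.7×10^5 cells/well in D7 medium (DMEM, 7% FBS), refed after 24 h, and after 1 h at 37 °C treated with DMSO or 1, 5 or 10 µM inhibitor. Lysis is in ice-cold 1% CHAPSO buffer (50 mM Hepes pH 7.4), 45 min at 4 °C. Immunoblots are probed for cleaved caspase 3 Asp175, acetyl-Lys373 p53, total p53 and GAPDH, detected by chemiluminescence, with band densitometry.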

HepG2 [3] = assay: cells; assay type: functional, cell-based; conditions: Homo sapiens, HepG2, 72 h
[4] = target: Histone deacetylase (Homo sapiens) (UniProt Q13547+O15379+Q9UBN7+Q92769+Q9UQL6+Q8WUI4+Q9BY41+Q96DB2+P56524+Q9UKV0+Q969S8); assay: Inhibition of HDAC in retinoic acid-differentiated human SH-SY5Y cells assessed as increase in histone H4 acetylation at 1 uM after 24 hrs by Western blot analysis in presence of 100 uM LY294002; assay type: cell-based
Stromelysin-1 = Stromelysin-1 (Homo sapiens, UniProt P08254); assay: Inhibition of MMP3 assessed as activity remaining at […]
Stromelysin-1, sequence (P08254 100-477 limits assumed): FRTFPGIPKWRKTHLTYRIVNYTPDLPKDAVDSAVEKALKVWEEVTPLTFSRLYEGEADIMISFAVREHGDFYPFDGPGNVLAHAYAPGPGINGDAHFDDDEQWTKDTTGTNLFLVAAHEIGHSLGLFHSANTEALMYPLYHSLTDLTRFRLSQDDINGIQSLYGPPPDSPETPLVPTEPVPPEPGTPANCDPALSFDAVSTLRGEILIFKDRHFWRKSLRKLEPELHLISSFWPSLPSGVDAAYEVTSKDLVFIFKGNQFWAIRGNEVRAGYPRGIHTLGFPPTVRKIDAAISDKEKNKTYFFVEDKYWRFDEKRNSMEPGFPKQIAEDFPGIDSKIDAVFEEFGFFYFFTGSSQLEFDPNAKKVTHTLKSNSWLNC

Histone deacetylase 1, sequence (Q13547 whole entry): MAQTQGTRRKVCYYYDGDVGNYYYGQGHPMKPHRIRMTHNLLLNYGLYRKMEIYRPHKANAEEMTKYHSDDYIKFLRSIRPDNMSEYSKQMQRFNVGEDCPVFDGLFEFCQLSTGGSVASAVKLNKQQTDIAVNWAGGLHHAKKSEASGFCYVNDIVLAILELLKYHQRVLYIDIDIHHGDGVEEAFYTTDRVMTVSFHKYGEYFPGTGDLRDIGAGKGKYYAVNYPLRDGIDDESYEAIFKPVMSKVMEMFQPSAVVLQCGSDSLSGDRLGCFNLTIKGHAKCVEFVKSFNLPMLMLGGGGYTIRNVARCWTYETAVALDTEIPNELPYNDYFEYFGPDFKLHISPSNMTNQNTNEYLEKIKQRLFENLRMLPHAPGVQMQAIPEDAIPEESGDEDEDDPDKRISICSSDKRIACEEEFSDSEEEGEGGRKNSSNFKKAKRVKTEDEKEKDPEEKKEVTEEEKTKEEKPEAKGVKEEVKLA
Histone deacetylase 9, sequence (Q9UKV0 whole entry): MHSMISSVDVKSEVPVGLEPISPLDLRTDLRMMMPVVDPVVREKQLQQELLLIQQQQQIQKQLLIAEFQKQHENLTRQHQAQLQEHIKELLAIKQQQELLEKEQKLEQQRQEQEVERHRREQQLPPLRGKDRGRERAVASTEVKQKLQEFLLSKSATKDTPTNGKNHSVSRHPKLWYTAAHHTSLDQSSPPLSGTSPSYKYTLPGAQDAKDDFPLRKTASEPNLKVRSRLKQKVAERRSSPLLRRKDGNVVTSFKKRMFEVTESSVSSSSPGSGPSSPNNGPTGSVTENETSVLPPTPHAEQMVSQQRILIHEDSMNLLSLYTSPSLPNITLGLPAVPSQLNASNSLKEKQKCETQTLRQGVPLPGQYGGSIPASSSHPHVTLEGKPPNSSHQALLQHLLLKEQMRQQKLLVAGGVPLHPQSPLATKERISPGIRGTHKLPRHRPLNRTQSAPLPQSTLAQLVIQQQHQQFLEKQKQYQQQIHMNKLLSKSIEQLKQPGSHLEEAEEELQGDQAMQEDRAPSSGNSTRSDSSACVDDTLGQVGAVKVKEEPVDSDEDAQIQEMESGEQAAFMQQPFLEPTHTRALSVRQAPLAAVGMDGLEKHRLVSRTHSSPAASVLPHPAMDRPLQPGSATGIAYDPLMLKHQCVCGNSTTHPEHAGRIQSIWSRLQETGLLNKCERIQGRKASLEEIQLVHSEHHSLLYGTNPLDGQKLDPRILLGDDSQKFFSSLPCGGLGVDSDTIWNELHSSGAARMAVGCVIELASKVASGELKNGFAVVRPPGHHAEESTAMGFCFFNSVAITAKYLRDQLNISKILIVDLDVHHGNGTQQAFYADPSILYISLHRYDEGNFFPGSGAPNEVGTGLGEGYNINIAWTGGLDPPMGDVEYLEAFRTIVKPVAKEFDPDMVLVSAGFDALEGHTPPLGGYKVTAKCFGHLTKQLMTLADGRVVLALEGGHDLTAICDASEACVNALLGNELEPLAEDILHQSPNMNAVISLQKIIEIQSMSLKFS
Histone deacetylase 2, sequence (Q92769 whole entry): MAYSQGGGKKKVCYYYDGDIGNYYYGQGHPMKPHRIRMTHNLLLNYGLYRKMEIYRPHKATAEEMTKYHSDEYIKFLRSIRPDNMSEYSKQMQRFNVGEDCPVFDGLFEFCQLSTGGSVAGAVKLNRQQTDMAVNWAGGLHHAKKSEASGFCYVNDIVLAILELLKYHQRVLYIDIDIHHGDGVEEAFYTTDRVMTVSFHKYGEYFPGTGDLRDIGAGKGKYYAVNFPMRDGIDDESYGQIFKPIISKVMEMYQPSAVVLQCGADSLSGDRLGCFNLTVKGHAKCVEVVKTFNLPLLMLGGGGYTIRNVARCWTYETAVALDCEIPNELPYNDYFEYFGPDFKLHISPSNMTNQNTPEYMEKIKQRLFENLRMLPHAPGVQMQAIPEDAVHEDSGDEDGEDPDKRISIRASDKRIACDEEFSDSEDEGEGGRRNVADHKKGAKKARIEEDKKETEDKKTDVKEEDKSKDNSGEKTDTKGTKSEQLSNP

Row | Compound | IC50 (Histone deacetylase 2) [nM] | EC50 (HeLa) [nM] | IC50 (Histone deacetylase 9) [nM] | IC50 (Histone deacetylase 7) [nM] | IC50 [1] [nM] | IC50 (Histone deacetylase 1) [nM] | Activity (HepG2 [2]) | EC50 (HepG2 [3]) [nM] | inhibition [4] | Activity (Stromelysin-1) [%]
1 | [N-]=[N+]=NCc1cc(N=[N+]=[N-])cc(C(=O)Nc2ccc(-c3cc(C(=O)NCCCCCCC(=O)NO)no3)cc2)c1 | 780 | 26500 | 37.8 | 2230 | 47 | 82.2 | Active | 4900 | Active | 
2 | [N-]=[N+]=NCc1cc(Cn2cc(NC(=O)CCCCCCC(=O)NO)cn2)cc(N=[N+]=[N-])c1 | 1000 | 30600 | 704 | 4510 | 274 | 99.1 |  | 13400 | Active | > 70
